In ChEMBL document CHEMBL3108678, “Isolation and synthesis of pulmonarins A and B, acetylcholinesterase inhibitors from the colonial ascidian Synoicum pulmonaria” (J Nat Prod, 2014):
Active and inactive are the calls of the source. No cut-off for these calls is given here.

How the values were obtained:
[1] = biological target: T1, Acetylcholinesterase (Electrophorus electricus, UniProt O42275); test: Inhibition of electric eel AChE using acetylthiocholine chloride as substrate after 5 mins by Ellman's method
T1 sequence (O42275 whole entry): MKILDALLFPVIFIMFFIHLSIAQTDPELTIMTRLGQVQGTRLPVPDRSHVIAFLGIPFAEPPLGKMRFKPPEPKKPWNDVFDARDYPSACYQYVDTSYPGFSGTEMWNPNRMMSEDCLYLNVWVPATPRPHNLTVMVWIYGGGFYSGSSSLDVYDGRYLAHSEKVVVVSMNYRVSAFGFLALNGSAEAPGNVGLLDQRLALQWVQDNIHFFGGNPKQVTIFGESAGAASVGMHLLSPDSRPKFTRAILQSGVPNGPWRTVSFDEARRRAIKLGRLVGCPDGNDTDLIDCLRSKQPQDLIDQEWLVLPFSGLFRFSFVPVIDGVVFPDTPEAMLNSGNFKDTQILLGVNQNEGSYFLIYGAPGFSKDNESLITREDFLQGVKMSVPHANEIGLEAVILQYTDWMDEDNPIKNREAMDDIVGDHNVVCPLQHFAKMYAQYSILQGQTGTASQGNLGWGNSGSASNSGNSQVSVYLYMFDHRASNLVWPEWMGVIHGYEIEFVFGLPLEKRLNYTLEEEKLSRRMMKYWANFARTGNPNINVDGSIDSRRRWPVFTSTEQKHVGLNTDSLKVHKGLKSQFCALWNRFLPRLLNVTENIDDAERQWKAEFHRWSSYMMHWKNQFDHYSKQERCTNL

[2] = test system: Escherichia coli; test: Antimicrobial activity against Escherichia coli ATCC 25922 at 8 to 500 ug/ml after 24 hrs; format: functional, organism-based
How it was run: (§1)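 Broth microdilution in Mueller Hinton broth at 37 °C. Samples dissolved in H2O are mixed 1:1 with log-phase bacterial suspension, about 5 × 10⁵ cells per well, and tested at 8 to 500 μg/mL. Growth is followed by optical density. MIC is the lowest concentration giving no OD change after 24 h at 37 °C. Cecropin B (25 μM) serves as positive control.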

[3] = test system: MCF7; test: Cytotoxicity against human MCF7 cells; format: cell-based
[4] = test system: A2058; test: Cytotoxicity against human A2058 cells; format: cell-based
[5] = test system: MRC5; test: Cytotoxicity against human MRC5 cells; format: cell-based
[6] = test system: Staphylococcus aureus; test: Antimicrobial activity against Staphylococcus aureus ATCC 9144 at 8 to 500 ug/ml after 24 hrs; format: functional, organism-based; how it was run: as §1
[7] = test system: HT-29; test: Cytotoxicity against human HT-29 cells; format: cell-based
[8] = test system: Corynebacterium glutamicum; test: Antimicrobial activity against Corynebacterium glutamicum ATCC 13032 after 24 hrs; format: functional; details: ATCC 13032, 24 h
How it was run: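 Broth microdilution in Mueller Hinton broth at 37 °C. Compounds were dissolved in water and tested from 8 to 500 μg/mL against log-phase bacteria at a start of about 5 × 10⁵ cells per well. Growth was followed by optical density, with cecropin B (25 μM) as positive control. MIC was taken as the lowest concentration giving no change in optical density after 24 h at 37 °C.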

[9] = test system: Staphylococcus epidermidis; test: Antimicrobial activity against Staphylococcus epidermidis ATCC 35984 assessed as inhibition of biofilm formation; format: functional, organism-based
[10] = test system: Pseudomonas aeruginosa; test: Antimicrobial activity against Pseudomonas aeruginosa ATCC 27853 at 8 to 500 ug/ml after 24 hrs; format: functional, organism-based; how it was run: as §1
[11] = biological target: T1, Acetylcholinesterase; test: Noncompetitive inhibition of electric eel AChE using acetylthiocholine chloride as substrate after 5 mins by Dixon plot analysis

COc1c(Br)cc(CC(=O)NCCCCC[N+](C)(C)C)cc1Br.[I-]
IC50 [1]: 36 µM | Activity [2]: inactive | Activity [3]: Non-toxic | Activity [4]: Non-toxic | Activity [5]: Non-toxic | Activity [6]: inactive | Activity [7]: Non-toxic | MIC [8]: 250 µg/mL | inhibition [9]: inactive | Activity [10]: inactive | Ki [11]: 20 µM

COc1c(Br)cc(C(=O)OCC[N+](C)(C)C)cc1Br.[Cl-]
IC50 [1]: 105 µM | Activity [2]: inactive | Activity [3]: Non-toxic | Activity [4]: Non-toxic | Activity [5]: Non-toxic | Activity [6]: inactive | Activity [7]: Non-toxic | MIC [8]: 500 µg/mL | inhibition [9]: inactive | Activity [10]: inactive | Ki [11]: 90 µM
